Read-outs that look alike come from different tables or passages of the source.
Key:
[1] = cited from earlier work
[2] = digoxin with the 3D regimen; cited from earlier work
[3] = type: in vivo, human (healthy adult subjects)
Method in brief: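 Single-centre, open-label, two-period study in healthy adults. Everolimus 0.75 mg given as a single dose alone on Period 1 Day 1. Blood concentrations gave Cmax, AUCinf, Tmax (median), C12 and t1/2. Natural-log parameters were compared by repeated-measures analysis.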

[4] = cited from earlier work; remark: listed apart in the source
P-gp = conditions: cited from earlier work
[5] = type: in vivo, human (healthy adult subjects); remark: listed apart in the source
[6] = 2 mg single-dose sirolimus with ketoconazole 200 mg BID at steady state; cited from earlier work
[7] = everolimus co-administered with the 3D regimen vs alone
[8] = sirolimus 2 mg single dose alone, Period 1 Day 1, N = 11, blood, geometric mean (geometric %CV)
[9] = sirolimus co-administered with the 3D regimen vs alone

Cc1ncc2n1-c1ccc(Cl)cc1C(c1ccccc1F)=NC2 [midazolam]
increase in AUC ([1]; midazolam co-administered with boceprevir): 5.3 fold
increase in AUC ([1]; midazolam co-administered with tipranavir/ritonavir): 26.9 fold

C[C@H]1O[C@@H](O[C@H]2[C@@H](O)C[C@H](O[C@H]3[C@@H](O)C[C@H](O[C@H]4CC[C@@]5(C)[C@H](CC[C@@H]6[C@@H]5C[C@@H](O)[C@]5(C)[C@@H](C7=CC(=O)OC7)CC[C@]65O)C4)O[C@@H]3C)O[C@@H]2C)C[C@H](O)[C@@H]1O [digoxin]
increase in AUC [2]: ≤ 16%
increase in Cmax [2]: ≤ 16%

CO[C@H]1C[C@@H]2CC[C@@H](C)[C@@](O)(O2)C(=O)C(=O)N2CCCC[C@H]2C(=O)O[C@H]([C@H](C)C[C@@H]2CC[C@@H](OCCO)[C@H](OC)C2)CC(=O)[C@H](C)/C=C(\C)[C@@H](O)[C@@H](OC)C(=O)[C@H](C)C[C@H](C)/C=C/C=C/C=C/1C [Everolimus, everolimus]
increase in AUCinf [3, 7]: 27 fold
increase in Cmax [3, 7]: 4.7 fold
increase in t 1/2 [3, 7]: 2.8 fold
delay in Tmax ([3]; everolimus in the presence of the 3D regimen vs alone): 1 h
AUC(0-inf) ([3]; human, blood, 0.75 mg): 41.9 ng·h/mL
Cmax ([3]; human, blood, 0.75 mg): 3.33 ng/mL
concentration at 12 h ([3]; human, blood, 0.75 mg): 0.513 ng/mL
half-life ([3]; human, blood, 0.75 mg, t 1/2, everolimus 0.75 mg single dose alone, Period 1 Day 1, N = 12, blood, harmonic mean (pseudo-standard deviation)): 42 h
half-life ([4]; everolimus): ~30 h

CC(C)c1nc(CN(C)C(=O)N[C@H](C(=O)N[C@@H](Cc2ccccc2)C[C@H](O)[C@H](Cc2ccccc2)NC(=O)OCc2cncs2)C(C)C)cs1 [ritonavir]
P-gp inhibition (in vitro data) (P-gp): potential inhibitors of P‐gp

CO[C@H]1C[C@@H]2CC[C@@H](C)[C@@](O)(O2)C(=O)C(=O)N2CCCC[C@H]2C(=O)O[C@H]([C@H](C)C[C@@H]2CC[C@@H](O)[C@H](OC)C2)CC(=O)[C@H](C)/C=C(\C)[C@@H](O)[C@@H](OC)C(=O)[C@H](C)C[C@H](C)/C=C/C=C/C=C/1C [Sirolimus, sirolimus]
half-life ([5]; human, blood, 2 mg, t 1/2, sirolimus 2 mg single dose alone, Period 1 Day 1, N = 11, blood, harmonic mean (pseudo-standard deviation)): 96 h
AUC(0-inf) ([5]; human, blood, oral, 2 mg): 178 ng·h/mL
C24 [5, 8]: 1.14 (29) ng/m
Cmax [5, 8]: 6.66 (33) ng/ml
t 1/2 ([5]; sirolimus 2 mg single dose alone, Period 1 Day 1, N = 11, blood, harmonic mean (pseudo-standard deviation)): 96.3 (15) h
Tmax ([5]; sirolimus 2 mg single dose alone, Period 1 Day 1, N = 11, blood, median (range)): 2.5 (1.5–4.0) h
increase in dose-normalized AUCinf [5, 9]: 38 fold
increase in dose-normalized Cmax [5, 9]: 6.4 fold
increase in t 1/2 [5, 9]: 2.6 fold
delay in Tmax ([5]; sirolimus in the presence of the 3D regimen vs alone): 3.5 h
increase in Cmax [6]: 4.3 fold
half-life ([4]; sirolimus): approximately 62 h

COc1c(-c2ccc3cc(NS(C)(=O)=O)ccc3c2)cc(-n2ccc(=O)[nH]c2=O)cc1C(C)(C)C [dasabuvir]
P-gp inhibition (in vitro data) (P-gp): potential inhibitors of P‐gp

Cc1cnc(C(=O)N[C@H]2CCCCC/C=C\[C@@H]3C[C@@]3(C(=O)NS(=O)(=O)C3CC3)NC(=O)[C@@H]3C[C@@H](Oc4nc5ccccc5c5ccccc45)CN3C2=O)cn1 [paritaprevir]
P-gp inhibition (in vitro data) (P-gp): potential inhibitors of P‐gp
